Screens: PubChem, several laboratories
CSN deneddyl inh: CSN deneddylation inhibition | Purified CSN, SCF-Nedd8-OG deneddylation, fluorescence polarization | inhibition, % at 12.5 µM | 0.38% of 360,000 active | AID 651999;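 active = pattern-corrected inhibition above about 35%, with an unprinted fluorescence ratio check between 0.5 and 1.5, limit read from the data, passing the limit was not always enough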;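 note: 0% = enzyme with substrate and 100% = substrate without enzyme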
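Schedule: reaction 90 min, room temperature / Assay system: HEK293T-derived human Csn5 enzyme / Input: Csn5 at 0.24 nM final / Measure: inhibition of Csn5 cleavage, % / Control set: substrate-only high control, full reaction low control / Technique: fluorescence polarization of the substrate / Buffer or medium: Tris/NaCl/DTT buffer, pH 7.5 / Reagent: SCFSkp2-Nedd8OG substrate at 10 nM final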
NadD inh: inhibitors of Staphylococcus aureus NadD. purified NadD enzyme, colorimetric absorbance read-out. inhibition, % at 20 µM. 0.78% of 360,000 active. AID 602399; in the data active = inhibition above about 26%
HNF4A DNA FP: change in binding of human HNF4 alpha to DNA; HNF4a-FITC DNA binding, fluorescence polarization, 1 h; activity change, % at 10 µM; 0.3% of 360,000 active; AID 1224865; in the data active = activity change above about 30%, passing the limit was not always enough
Target sequence (P41235 whole entry, looked up): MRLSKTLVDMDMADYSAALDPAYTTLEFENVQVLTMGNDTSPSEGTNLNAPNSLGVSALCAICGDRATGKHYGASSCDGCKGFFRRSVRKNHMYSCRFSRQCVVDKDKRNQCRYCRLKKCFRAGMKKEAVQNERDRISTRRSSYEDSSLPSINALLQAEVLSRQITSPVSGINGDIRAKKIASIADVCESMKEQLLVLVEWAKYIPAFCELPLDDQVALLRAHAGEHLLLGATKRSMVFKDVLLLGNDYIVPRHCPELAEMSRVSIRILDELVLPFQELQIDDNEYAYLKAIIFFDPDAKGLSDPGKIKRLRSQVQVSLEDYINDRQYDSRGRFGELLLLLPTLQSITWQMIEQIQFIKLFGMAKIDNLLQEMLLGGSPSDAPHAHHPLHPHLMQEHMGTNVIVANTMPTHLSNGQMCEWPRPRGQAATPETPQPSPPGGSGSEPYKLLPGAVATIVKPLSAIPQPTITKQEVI
Rpn11 block: Rpn11 (human) deubiquitinase inhibition. human 26S proteasome, Ub4-pepOG fluorescence polarization; 20S core pre-blocked with epoxomicin. 0.59% of 360,000 active. AID 588493. inhibition, % at 20 µM. O00487;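 active = inhibition at 20 µM, scaled to each plate's controls, above about 33%, limit read from the data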
TPT1 inhibitor: inhibitors of Candida albicans tRNA 2'-phosphotransferase TPT1 | recombinant caTPT1, FP RNA substrate dephosphorylation | inhibition, % at 5 µM | 0.81% of 300,000 active;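 active = inhibition above the mean of all tested compounds plus 3 SD, set per screening campaign, cut at about 24% in these data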;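 note: plate controls were DMSO alone for no effect and ferristatin control at 100 nM for full effect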
PP1 inh: PP1-alpha (human) inhibition in PP5 counter-screen | AID 2235 | inhibition, % at 6.7 µM | 0.9% of 320,000 active | purified PP1alpha, OMFP fluorescence | P62136;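 active = inhibition above the mean inhibition of all tested compounds plus 3 SD, computed separately for each screening campaign, cut at about 15% in these data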
The depositor's hits bear a star; . = no result shown; ! = not active in a repeat. This is a sample that favours compounds with a hit; in the whole collection about 2.7% have one here.

SMILES	CSN deneddyl inh	NadD inh	HNF4A DNA FP	Rpn11 block	TPT1 inhibitor	PP1 inh
c1coc(-c2nc3ccccc3nc2-c2ccco2)c1	51	2	-18	0	3	1
CCOC(=O)N1CCN(S(=O)(=O)c2ccc(C(=O)NNc3nc4ccc(Cl)cc4s3)cc2)CC1	3	15	3	4	1	16*
COc1ccc(C2c3c(-c4cc(Cl)c(C)cc4O)n[nH]c3C(=O)N2Cc2cccnc2)cc1OC (centres undefined)	-9	19	2	-3	0	15*
COc1cccc(/C=C2\Oc3cc(OCC(=O)N4CCCC4)ccc3C2=O)c1OC	-8	0	-3	2	-1	1
CC1(C(=O)NS(=O)(=O)Cc2cccc(Cl)c2)CCN1C(=O)Cc1cccs1 (centres undefined)	71*	4	4	-6	.	.
O=C(NCCc1ccccc1F)C1CCC(=O)N(Cc2ccc(Cl)cc2)C1 (centres undefined)	1	-6	0	3	1	-5
COc1cc(/C=C2\SC(=S)N(c3cccnc3)C2=O)ccc1O	149	-2	0	.	23	3
COc1cccc(NC(=O)Nc2nc(-c3ccc(OC)c(OC)c3)cs2)c1	4	-7	1	-4	1	1
C/C(=N\NC1=NCCN1)c1ccc(N)c([N+](=O)[O-])c1	2	-5	2	0	2	-4
CCOC(=O)c1c(CN(C)C)n(C)c2c(O)c(N=NC(N)=O)c3ccc(Br)cc3c12	2	-7	4	4	-3	17*
Cc1cc(C)c2c(N)c(C(=O)Nc3ccccc3Cl)sc2n1	1	-7	3	-3	1	17*
O=C(Nc1ccc2c(c1)OCCO2)c1oc2ccccc2c1NC(=O)C1CC1	-14	-13	-6	3	3	0
O=C(N/N=C/c1ccc(Sc2ccccn2)o1)c1cc2ccccc2cc1O	10	62*	-1	3	2	11
Cc1ccc(NC(=O)c2ccc(Cl)c(N3C(=O)CCC3=O)c2)cc1	-1	-1	55*	-4	1	1
O=C(Nc1ccc2nc(-c3ccco3)c(-c3ccco3)nc2c1)N1CCCCCC1	.	.	.	.	-1	37*
N=c1c2c(-c3ccccc3)c(-c3ccccc3)n(Cc3ccco3)c2ncn1Cc1ccco1	3	12	3	3	4	16*
S=c1[nH]nc(-c2cccs2)n1/N=C/c1cn(-c2ccccc2)nc1-c1ccccc1	-2	15	1	2	1	-4
CC(C)C[C@@H](CN1CCC[C@@H]1CN1C(=O)C(=O)NC[C@@H]1Cc1ccccc1)N1C[C@H](Cc2ccc(O)cc2)N(CC2CCCCCC2)C(=O)C1=O	4	24	4	13	.	.
Cc1cccc(NC(=S)N/N=C2\CC(C)(C)Oc3ccc(O)cc32)c1	-5	4	36*	3	0	1
COc1ccc2c(CN3CCN(c4ccccc4F)CC3)cc(=O)oc2c1	100*	7	-2	-4	.	.
COc1ccccc1-c1nnc(SCC(=O)c2ccc(C3CCCCC3)cc2)n1Cc1ccco1	7	24	1	14	-2	17*
CS(=O)(=O)N(CC(=O)N1CCN(Cc2ccccc2)CC1)Cc1ccccc1	82*	9	-4	-3	-2	0
COc1cc(F)ccc1-c1cc(C(=O)Nc2ccc(NC(C)=O)cc2)[nH]n1	11	0	4	18	.	.
N#C/C(=C(O)\C=C\c1ccccc1)c1nc2ccccc2[nH]1	4	4	3	0	2	16*
Cc1cc(OCC(=O)OCC(=O)c2ccc[nH]2)ccc1Cl	-1	-9	-3	5	.	.
SMILES	CSN deneddyl inh	NadD inh	HNF4A DNA FP	Rpn11 block	TPT1 inhibitor	PP1 inh
CN1CCC[C@@H]1CCNC(=O)c1cccc2c1C(=O)c1ccc(N3CCCC3)cc1S2(=O)=O	27	0	63*	.	.	.
O=c1cc(O)c2c(=O)n(Cc3ccccc3)c3ccccc3c2o1	3	10	5	8	5	29*
O=S(=O)(Cc1ccccc1)CS(=O)(=O)Cc1ccccc1	4	-1	4	9	.	.
O=C(CN1c2ccccc2Sc2ccccc21)NNC(=S)Nc1ccc(Cl)cc1	1	14	-1	17	-4	3
COc1ccc(-n2c(C)cc(-c3cn4cccc(C)c4n3)c2C)cc1	7	4	9	19	6	15*
COc1cc(CN2CCC(n3nccc3NC(=O)CCCc3ccccc3)CC2)ccc1F	-5	-6	8	0	2	-1
COc1ccc(C)cc1S(=O)(=O)N(CC(=O)N1CCOCC1)c1cc(C)cc(C)c1	0	-4	-1	2	-4	-1
